Results as given in ChEMBL document CHEMBL4152389, “Discovery of Novel, Drug-Like Ferroptosis Inhibitors with in Vivo Efficacy” (J Med Chem, 2018).
Converted amounts (≈) assume the structure as drawn. One block for each compound: values may come before it. The source made the active and inactive calls. No cut-off for these calls is given here.

What was measured:
[1] = Metabolic stability in mouse plasma assessed as compound recovery at 50 uM after 6 hrs by LC/MS/MS analysis; assay type: ADME, cell-free; conditions: read-out: Drug recovery
Outline: (§1)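 Compound incubated in human, rat or mouse plasma; percentage of remaining parent compound determined after 6 h.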

[2] = Metabolic stability in human plasma assessed as compound recovery at 50 uM after 6 hrs by LC/MS/MS analysis; assay type: ADME, cell-free; conditions: read-out: Drug recovery; outline: as §1
IMR-32 [3] = test: Inhibition of erastin-induced ferroptosis in human IMR32 cells preincubated for 1 hr followed by erastin stimulation and measured after 13 hrs by sytox green-based fluorescence assay; assay type: functional, cell-based
Outline: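 IMR-32 neuroblastoma cells seeded at 25,000/well, next day pretreated 1 h in triplicate with 1/3 dilution series (5 μM to 0.68 nM) plus Sytox Green 1.6 μM, then erastin 10 μM.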

[4] = Metabolic stability in rat plasma assessed as compound recovery at 50 uM after 6 hrs by LC/MS/MS analysis; assay type: ADME, cell-free; conditions: read-out: Drug recovery; outline: as §1
Mus musculus [5] = test: In vivo inhibition of iron sulphate-induced ferroptosis in C57BL/6N mouse assessed as LDH levels in plasma at 20 umol/kg, iv administered 15 mins prior to acute iron poisoning and measured after 2 hrs (reference value: 3572 +/- 185 U/L); assay type: functional
IMR-32 [6] = test: Inhibition of ferrous ammonium sulphate-induced ferroptosis in human IMR32 cells preincubated for 1 hr followed by ferrous ammonium sulphate stimulation and measured after 13 hrs by sytox green-based fluorescence assay
[7] = Kinetic solubility in PBS at pH 7.4 after 2 hrs by turbidimetric method; assay type: physicochemical; conditions: read-out: Kinetic_solubility
Outline: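 Kinetic solubility by turbidity (UV/VIS reading); final compound 3.125–200 μM, from 4 μL DMSO solution in 196 μL 10 mM PBS pH 7.4.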

[8] = Intrinsic clearance in rat liver microsomes at 50 uM after 15 mins to 24 hrs by LC/MS/MS analysis; assay type: ADME, microsome; conditions: read-out: CLH
Outline: (§2)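 Intrinsic clearance calculated from measured microsomal half-life in human, mouse or rat liver microsomes, accounting for protein concentration and incubation volume with species-specific parameters.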

[9] = Intrinsic clearance in mouse liver microsomes at 50 uM after 15 mins to 24 hrs by LC/MS/MS analysis; assay type: ADME, microsome; conditions: read-out: CLH; outline: as §2
[10] = Intrinsic clearance in human liver microsomes at 50 uM after 15 mins to 24 hrs by LC/MS/MS analysis; assay type: ADME, microsome; conditions: read-out: CLH; outline: as §2
Mus musculus [11] = test: Toxicity in wild type mouse assessed as ALT levels in plasma at 20 umol/kg, ip administered daily for 4 weeks measured at day 28 (reference value: <25 U/L); assay type: organism-based; conditions: in vivo, 672 h
Mus musculus [12] = test: Toxicity in wild type mouse assessed as LDH levels in plasma at 20 umol/kg, ip administered daily for 4 weeks measured at day 28 (reference value: 227 +/- 18 U/L); assay type: organism-based; conditions: in vivo, 672 h
[13] = Plasma concentration in Wistar rat at 5 mg/kg, iv after 0.083 to 24 hrs by UPLC-MS analysis; assay type: ADME, organism-based; conditions: in vivo
Outline: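 Single iv 5 mg/kg to three male Wistar rats; blood sampled at 0.083, 0.25, 0.5, 1, 2, 4 and 24 h; plasma drug measured by UPLC–tandem quadrupole MS, detection limit 53.1 ng/mL.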

Mus musculus [14] = test: Toxicity in wild type mouse assessed as relative gain in body weight at 20 umol/kg, ip administered daily for 4 weeks measured during compound dosing (reference value: 14.8 +/- 3.4%); assay type: organism-based; conditions: in vivo, 672 h
Mus musculus [15] = test: Toxicity in wild type mouse assessed as CK levels in plasma at 20 umol/kg, ip administered daily for 4 weeks measured at day 28 (reference value: 1501 +/- 196 U/L); assay type: organism-based; conditions: in vivo, 672 h
Mus musculus [16] = test: Toxicity in wild type mouse assessed as AST levels in plasma at 20 umol/kg, ip administered daily for 4 weeks measured at day 28 (reference value: 110 +/- 8 U/L); assay type: organism-based; conditions: in vivo, 672 h
Mus musculus [17] = test: Toxicity in wild type mouse assessed as urea levels in plasma at 20 umol/kg, ip administered daily for 4 weeks measured at day 28 (reference value: 42 +/- 2 mg/dl); assay type: organism-based; conditions: in vivo, 672 h
Mus musculus [18] = test: Toxicity in wild type mouse assessed as troponin levels in plasma at 20 umol/kg, ip administered daily for 4 weeks measured at day 28 (reference value: 0.041 +/- 0.005 ug/l); assay type: organism-based; conditions: in vivo, 672 h
Mus musculus [19] = test: Toxicity in wild type mouse assessed as body temperature at 20 umol/kg, ip administered daily for 4 weeks measured during compound dosing (reference value: 37 +/- 0.6 degreeC); assay type: organism-based; conditions: in vivo, 672 h
Mus musculus [20] = test: Toxicity in wild type mouse assessed as creatinine levels in plasma at 20 umol/kg, ip administered daily for 4 weeks measured at day 28 (reference value: <0.2 mg/dl); assay type: organism-based; conditions: in vivo, 672 h
[21] = Half life in human liver microsomes at 10 uM in presence of NADPH regenerating system by LC/MS/MS analysis; assay type: ADME, microsome
Outline: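 Incubation with human liver microsomes; metabolism by CYP450 and other NADP-dependent enzymes monitored and expressed as half-life (h).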

- solubility kinetic at 2 h [7]: > 200 µM
SMILES: CNCCNS(=O)(=O)c1ccc(NC2CCCCC2)c(N)c1.Cl
- IC50 (IMR-32 [3]): 0.214 µM

- solubility kinetic at 2 h [7]: > 200 µM
SMILES: Cl.NCCNS(=O)(=O)c1ccc(NC2CCCCC2)c(N)c1
- IC50 (IMR-32 [3]): 0.306 µM

- solubility kinetic at 2 h [7]: > 200 µM
SMILES: CN(C)CCNS(=O)(=O)c1ccc(NC2CCCCC2)c(N)c1
- IC50 (IMR-32 [3]): 0.16 µM

- remaining at 6 h, 50 µM [1]: 100%
- remaining at 6 h, 50 µM [2]: 84.2%
- Cp [13]: < 53.1 ng/mL
- remaining at 6 h, 50 µM [4]: 85.8%
- solubility kinetic at 2 h [7]: > 200 µM
- CLint scaled at 50 µM [8]: 3.4 mL/min/kg
- CLint scaled at 50 µM [9]: 18 mL/min/kg
- CLint scaled at 50 µM [10]: 1.1 mL/min/kg
SMILES: Cl.O=S(=O)(NCCN1CCNCC1)c1ccc(NC2CCCCC2)c(NCc2ccccc2)c1
- Activity (Mus musculus [11]): < 25 U/L
- Activity (Mus musculus [12]): 263 U/L
- IC50 (IMR-32 [3]): 0.01 µM
- Activity (Mus musculus [14]): 10.4%
- Activity (Mus musculus [15]): 1865 U/L
- Activity (Mus musculus [5]): 2346 U/L
- inhibition (IMR-32 [6]): Active
- Activity (Mus musculus [16]): 123 U/L
- Activity (Mus musculus [17]): 43 mg/dL
- Activity (Mus musculus [18]): 0.044 µg/L
- T (Mus musculus [19]): 37 °C
- Activity (Mus musculus [20]): < 0.2 mg/dL

- remaining at 6 h, 50 µM [1]: 100%
- remaining at 6 h, 50 µM [2]: 100%
- remaining at 6 h, 50 µM [4]: 100%
- solubility kinetic at 2 h [7]: 50 to 100 µM (≈ 23.6 to 47.3 µg/mL)
- CLint scaled at 50 µM [8]: 326 mL/min/kg
- CLint scaled at 50 µM [9]: 1220 mL/min/kg
- CLint scaled at 50 µM [10]: 22.6 mL/min/kg
SMILES: O=S(=O)(NCCN1CCOCC1)c1ccc(NC2CCCCC2)c(NCc2ccccc2)c1
- IC50 (IMR-32 [3]): 0.024 µM

- solubility kinetic at 2 h [7]: > 200 µM
SMILES: Nc1cc(S(=O)(=O)NCCN2CCOCC2)ccc1NC1CCCCC1
- IC50 (IMR-32 [3]): 0.448 µM

- solubility kinetic at 2 h [7]: > 200 µM
SMILES: CN1CCN(CCNS(=O)(=O)c2ccc(NC3CCCCC3)c(N)c2)CC1
- IC50 (IMR-32 [3]): 0.236 µM

- solubility kinetic at 2 h [7]: > 200 µM
SMILES: Cl.Nc1cc(S(=O)(=O)NCCN2CCNCC2)ccc1NC1CCCCC1
- IC50 (IMR-32 [3]): 0.296 µM

- solubility kinetic at 2 h [7]: > 200 µM
SMILES: CN1CCN(CCNS(=O)(=O)c2ccc(NC3CCCCC3)c(NCc3ccncc3)c2)CC1
- IC50 (IMR-32 [3]): 1.52 µM

- solubility kinetic at 2 h [7]: > 200 µM
SMILES: CN1CCN(CCNS(=O)(=O)c2ccc(NC3CCCCC3)c(NCc3ccccc3)c2)CC1
- IC50 (IMR-32 [3]): 1.07 µM

- solubility kinetic at 2 h [7]: > 200 µM
SMILES: COCCNS(=O)(=O)c1ccc(NC2CCCCC2)c(N)c1
- IC50 (IMR-32 [3]): 0.492 µM

- solubility kinetic at 2 h [7]: > 200 µM
SMILES: Cl.O=S(=O)(NCCN1CCNCC1)c1ccc(NC2CCCCC2)c(NCc2ccncc2)c1
- IC50 (IMR-32 [3]): 0.442 µM

- solubility kinetic at 2 h [7]: > 200 µM
SMILES: O=S(=O)(NCCN1CCOCC1)c1ccc(NC2CCCCC2)c(NCc2ccncc2)c1
- IC50 (IMR-32 [3]): 0.191 µM

The next lines start with the compound.

SMILES: CNCCNS(=O)(=O)c1ccc(NC2CCCCC2)c(NCc2ccccc2)c1.Cl
- remaining at 6 h, 50 µM [1]: 100%
- remaining at 6 h, 50 µM [2]: 90.3%
- IC50 (IMR-32 [3]): 0.003 µM
- remaining at 6 h, 50 µM [4]: 65.8%
- Activity (Mus musculus [5]): 2093 U/L
- inhibition (IMR-32 [6]): Active
- solubility kinetic at 2 h [7]: > 200 µM
- CLint scaled at 50 µM [8]: 161 mL/min/kg
- CLint scaled at 50 µM [9]: 139 mL/min/kg
- CLint scaled at 50 µM [10]: 1.7 mL/min/kg

SMILES: COCCNS(=O)(=O)c1ccc(NC2CCCCC2)c(NCc2ccccc2)c1
- IC50 (IMR-32 [3]): 0.022 µM
- solubility kinetic at 2 h [7]: 25 to 50 µM (≈ 10.4 to 20.9 µg/mL)

SMILES: CNCCNS(=O)(=O)c1ccc(NC2CCCCC2)c(NCc2ccncc2)c1.Cl
- IC50 (IMR-32 [3]): 0.157 µM
- solubility kinetic at 2 h [7]: > 200 µM

SMILES: CN(C)CCNS(=O)(=O)c1ccc(NC2CCCCC2)c(NCc2ccncc2)c1
- IC50 (IMR-32 [3]): 1.56 µM
- solubility kinetic at 2 h [7]: > 200 µM

SMILES: CN(C)CCNS(=O)(=O)c1ccc(NC2CCCCC2)c(NCc2ccccc2)c1
- IC50 (IMR-32 [3]): 0.554 µM
- solubility kinetic at 2 h [7]: > 200 µM

SMILES: CCOC(=O)c1ccc(NC2CCCCC2)c(N)c1
- remaining at 6 h, 50 µM [1]: 0%
- remaining at 6 h, 50 µM [2]: 47.3%
- half-life at 10 µM [21]: 6.54 min
- IC50 (IMR-32 [3]): 0.033 µM
- remaining at 6 h, 50 µM [4]: 1.1%
- Activity (Mus musculus [5]): 2898 U/L
- inhibition (IMR-32 [6]): Active
- solubility kinetic at 2 h [7]: > 200 µM

SMILES: Cl.NCCNS(=O)(=O)c1ccc(NC2CCCCC2)c(NCc2ccncc2)c1
- IC50 (IMR-32 [3]): 0.112 µM
- solubility kinetic at 2 h [7]: 100 to 200 µM

SMILES: COCCNS(=O)(=O)c1ccc(NC2CCCCC2)c(NCc2ccncc2)c1
- IC50 (IMR-32 [3]): 0.097 µM
- solubility kinetic at 2 h [7]: > 200 µM

SMILES: Cl.NCCNS(=O)(=O)c1ccc(NC2CCCCC2)c(NCc2ccccc2)c1
- remaining at 6 h, 50 µM [1]: 100%
- remaining at 6 h, 50 µM [2]: 100%
- IC50 (IMR-32 [3]): 0.012 µM
- remaining at 6 h, 50 µM [4]: 100%
- Activity (Mus musculus [5]): 2293 U/L
- inhibition (IMR-32 [6]): Active
- solubility kinetic at 2 h [7]: > 200 µM
- CLint scaled at 50 µM [8]: 27.4 mL/min/kg
- CLint scaled at 50 µM [9]: 4.8 mL/min/kg
- CLint scaled at 50 µM [10]: 1.3 mL/min/kg
